The source of these data is PubChem BioAssay AID720717 (ICCB-Longwood Screening Facility, Harvard Medical School, 2013).

About 150 (0.29%) of roughly 51,000 compounds were called active. The entries come from a sample that favours actives as a whole. Unmarked numbers belong to inactive results.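 The calls were made as follows: active = both repeat wells score below -2 in polarization z-score versus plate sample wells, excluding overly bright wells; inactive = the rest.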

For this test, the system named is LANA (ORF73) N-terminal peptide binding to nucleosomes, Human herpesvirus 8. In words: inhibitors of KSHV LANA-nucleosome binding, primary screen, biochemical, fluorescence polarization, FITC-LANA1-23, chicken nucleosomes (AID 720717). The conditions noted are these: FITC-LANA1-23 / chicken nucleosome fluorescence polarization; hits give low values. The essentials:
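Assay system: FITC-LANA peptide and chicken nucleosomes; input: 240 nM purified chicken nucleosomes (480 nM peptide binding sites), final; also added: 50 nM FITC-LANA1-23 probe; medium: TEN-BT buffer, pH 7.5; doses: pin-transferred compound, 100 nL; times: 10–45 min, room temperature; technique: fluorescence polarization; replication: duplicates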
`CN1CCc2c(c(S)[nH]c(=S)c2C#N)C1`: the z-score is -3.73 (active).

Consider `CC1(C)CC(Nc2nc(Cl)c(C#N)c(Cl)c2Cl)CC(C)(C)N1`, for which the z-score was -1.52.

In the case of `Cc1cccc(NC(=O)OC2CN3CCC2CC3)c1` (stereo not given), the z-score was -0.799.

On to `O=C(c1ccccc1)c1cc(Cl)ccc1NC(=O)C(F)(F)F`, for which the z-score is -0.891.

For `CCOC(=O)c1sc2nc3c(cc2c1N)CN(C)CC3`, the z-score is 0.365.
